Calls of active or inactive are those of the source. The calls are words filed in the database; no cut-off is given here.
How the values were obtained:
Format in all cases: functional
[1] = system: Histoplasma capsulatum; experiment: Antifungal activity against Histoplasma capsulatum Darling isolate 1106 at 80 ug/ml after 3 weeks (reference value: 31 mm); details: Darling isolate 1106, 504 h, read-out: DIZ
[2] = system: Histoplasma capsulatum; experiment: Antifungal activity against Histoplasma capsulatum Darling isolate 1106 at 60 ug/ml after 1 week (reference value: 14 mm); details: Darling isolate 1106, 168 h, read-out: DIZ
[3] = system: Blastomyces dermatitidis; experiment: Antifungal activity against Blastomyces dermatitidis Gilchrist & Stokes isolate 1107 at 60 ug/ml after 2 weeks (reference value: 35 mm); details: Gilchrist & Stokes isolate 1107, 336 h, read-out: DIZ
Method in brief: (§1)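 Mycelial phase grown on Sabouraud dextrose agar at 25°C. Agar pH was set to 6 before the test solution was added and was 5.0-5.5 after. Test solutions contained HOAc and Me2SO, and solvent and blank controls were included. Each quadrant was center-inoculated with a 2 × 2 mm piece of a 2-week-old mycelial culture. Colony diameter was measured weekly for 3 weeks and reported as total increments (mm). Duplicates were run.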

[4] = system: Blastomyces dermatitidis; experiment: Antifungal activity against Blastomyces dermatitidis Gilchrist & Stokes isolate 1099 at 20 ug/ml after 1 week (reference value: 14 mm); method in brief: as §1
[5] = system: Histoplasma capsulatum; experiment: Antifungal activity against Histoplasma capsulatum Darling isolate 1106 at 40 ug/ml after 2 weeks (reference value: 25 mm); details: Darling isolate 1106, 336 h, read-out: DIZ
[6] = system: Histoplasma capsulatum; experiment: Antifungal activity against Histoplasma capsulatum Darling isolate 1098 at 20 ug/ml after 1 week (reference value: 12 mm); details: Darling isolate 1098, 168 h, read-out: DIZ
[7] = system: Blastomyces dermatitidis; experiment: Antifungal activity against Blastomyces dermatitidis Gilchrist & Stokes isolate 1099 at 10 ug/ml after 1 week (reference value: 14 mm); method in brief: as §1
[8] = system: Histoplasma capsulatum; experiment: Antifungal activity against Histoplasma capsulatum Darling isolate 1098 at 20 ug/ml after 2 weeks (reference value: 21 mm); details: Darling isolate 1098, 336 h, read-out: DIZ
[9] = system: Blastomyces dermatitidis; experiment: Antifungal activity against Blastomyces dermatitidis Gilchrist & Stokes isolate 1099 at 10 ug/ml after 3 weeks (reference value: 34 mm); details: Gilchrist & Stokes isolate 1099, 504 h, read-out: DIZ; method in brief: as §1
[10] = system: Blastomyces dermatitidis; experiment: Antifungal activity against Blastomyces dermatitidis Gilchrist & Stokes isolate 1099 at 80 ug/ml after 3 weeks (reference value: 34 mm); details: Gilchrist & Stokes isolate 1099, 504 h, read-out: DIZ; method in brief: as §1
[11] = system: Blastomyces dermatitidis; experiment: Antifungal activity against Blastomyces dermatitidis Gilchrist & Stokes isolate 1107 at 100 ug/ml after 2 weeks (reference value: 35 mm); details: Gilchrist & Stokes isolate 1107, 336 h, read-out: DIZ; method in brief: as §1
[12] = system: Blastomyces dermatitidis; experiment: Antifungal activity against Blastomyces dermatitidis Gilchrist & Stokes isolate 1099 at 10 ug/ml after 2 weeks (reference value: 27 mm); details: Gilchrist & Stokes isolate 1099, 336 h, read-out: DIZ; method in brief: as §1
[13] = system: Blastomyces dermatitidis; experiment: Antifungal activity against Blastomyces dermatitidis Gilchrist & Stokes isolate 1107 at 80 ug/ml after 3 weeks (reference value: 40 mm); details: Gilchrist & Stokes isolate 1107, 504 h, read-out: DIZ; method in brief: as §1
[14] = system: Blastomyces dermatitidis; experiment: Antifungal activity against Blastomyces dermatitidis Gilchrist & Stokes isolate 1099 at 80 ug/ml after 1 week (reference value: 14 mm)
[15] = system: Histoplasma capsulatum; experiment: Antifungal activity against Histoplasma capsulatum Darling isolate 1098 at 80 ug/ml after 1 week (reference value: 12 mm); details: Darling isolate 1098, 168 h, read-out: DIZ
[16] = system: Blastomyces dermatitidis; experiment: Antifungal activity against Blastomyces dermatitidis Gilchrist & Stokes isolate 1107 at 40 ug/ml after 1 week (reference value: 20 mm)
[17] = system: Histoplasma capsulatum; experiment: Antifungal activity against Histoplasma capsulatum Darling isolate 1106 at 60 ug/ml after 3 weeks (reference value: 31 mm); details: Darling isolate 1106, 504 h, read-out: DIZ
[18] = system: Blastomyces dermatitidis; experiment: Antifungal activity against Blastomyces dermatitidis Gilchrist & Stokes isolate 1099 at 100 ug/ml after 2 weeks (reference value: 27 mm)
[19] = system: Blastomyces dermatitidis; experiment: Antifungal activity against Blastomyces dermatitidis Gilchrist & Stokes isolate 1107 at 10 ug/ml after 3 weeks (reference value: 40 mm); details: Gilchrist & Stokes isolate 1107, 504 h, read-out: DIZ; method in brief: as §1
[20] = system: Histoplasma capsulatum; experiment: Antifungal activity against Histoplasma capsulatum Darling isolate 1106 at 40 ug/ml after 1 week (reference value: 14 mm); details: Darling isolate 1106, 168 h, read-out: DIZ
[21] = system: Histoplasma capsulatum; experiment: Antifungal activity against Histoplasma capsulatum Darling isolate 1098 at 10 ug/ml after 3 weeks (reference value: 28 mm); details: Darling isolate 1098, 504 h, read-out: DIZ
[22] = system: Histoplasma capsulatum; experiment: Antifungal activity against Histoplasma capsulatum Darling isolate 1098 at 10 ug/ml after 1 week (reference value: 12 mm); details: Darling isolate 1098, 168 h, read-out: DIZ
[23] = system: Histoplasma capsulatum; experiment: Antifungal activity against Histoplasma capsulatum Darling isolate 1106 at 100 ug/ml after 1 week (reference value: 14 mm)
[24] = system: Blastomyces dermatitidis; experiment: Antifungal activity against Blastomyces dermatitidis Gilchrist & Stokes isolate 1107 at 100 ug/ml after 1 week (reference value: 20 mm)
[25] = system: Histoplasma capsulatum; experiment: Antifungal activity against Histoplasma capsulatum Darling isolate 1098 at 60 ug/ml after 2 weeks (reference value: 21 mm); details: Darling isolate 1098, 336 h, read-out: DIZ
[26] = system: Histoplasma capsulatum; experiment: Antifungal activity against Histoplasma capsulatum Darling isolate 1098 at 60 ug/ml after 3 weeks (reference value: 28 mm); details: Darling isolate 1098, 504 h, read-out: DIZ
[27] = system: Histoplasma capsulatum; experiment: Antifungal activity against Histoplasma capsulatum Darling isolate 1098 at 40 ug/ml after 1 week (reference value: 12 mm); details: Darling isolate 1098, 168 h, read-out: DIZ
[28] = system: Histoplasma capsulatum; experiment: Antifungal activity against Histoplasma capsulatum Darling isolate 1106 at 10 ug/ml after 3 weeks (reference value: 31 mm); details: Darling isolate 1106, 504 h, read-out: DIZ
[29] = system: Histoplasma capsulatum; experiment: Antifungal activity against Histoplasma capsulatum Darling isolate 1098 at 80 ug/ml after 2 weeks (reference value: 21 mm); details: Darling isolate 1098, 336 h, read-out: DIZ
[30] = system: Blastomyces dermatitidis; experiment: Antifungal activity against Blastomyces dermatitidis Gilchrist & Stokes isolate 1099 at 80 ug/ml after 2 weeks (reference value: 27 mm)
[31] = system: Blastomyces dermatitidis; experiment: Antifungal activity against Blastomyces dermatitidis Gilchrist & Stokes isolate 1099 at 40 ug/ml after 1 week (reference value: 14 mm)
[32] = system: Blastomyces dermatitidis; experiment: Antifungal activity against Blastomyces dermatitidis Gilchrist & Stokes isolate 1099 at 60 ug/ml after 1 week (reference value: 14 mm)
[33] = system: Histoplasma capsulatum; experiment: Antifungal activity against Histoplasma capsulatum Darling isolate 1106 at 20 ug/ml after 2 weeks (reference value: 25 mm); details: Darling isolate 1106, 336 h, read-out: DIZ
[34] = system: Blastomyces dermatitidis; experiment: Antifungal activity against Blastomyces dermatitidis Gilchrist & Stokes isolate 1099 at 100 ug/ml after 1 week (reference value: 14 mm)
[35] = system: Blastomyces dermatitidis; experiment: Antifungal activity against Blastomyces dermatitidis Gilchrist & Stokes isolate 1107 at 80 ug/ml after 1 week (reference value: 20 mm)
[36] = system: Blastomyces dermatitidis; experiment: Antifungal activity against Blastomyces dermatitidis Gilchrist & Stokes isolate 1107 at 40 ug/ml after 3 weeks (reference value: 40 mm); details: Gilchrist & Stokes isolate 1107, 504 h, read-out: DIZ; method in brief: as §1
[37] = system: Blastomyces dermatitidis; experiment: Antifungal activity against Blastomyces dermatitidis Gilchrist & Stokes isolate 1107 at 10 ug/ml after 2 weeks (reference value: 35 mm); details: Gilchrist & Stokes isolate 1107, 336 h, read-out: DIZ; method in brief: as §1
[38] = system: Histoplasma capsulatum; experiment: Antifungal activity against Histoplasma capsulatum Darling isolate 1098 at 10 ug/ml after 2 weeks (reference value: 21 mm); details: Darling isolate 1098, 336 h, read-out: DIZ
[39] = system: Blastomyces dermatitidis; experiment: Antifungal activity against Blastomyces dermatitidis Gilchrist & Stokes isolate 1107 at 20 ug/ml after 1 week (reference value: 20 mm); method in brief: as §1
[40] = Gilchrist & Stokes isolate 1099, 168 h, read-out: DIZ
[41] = Gilchrist & Stokes isolate 1107, 168 h, read-out: DIZ
[42] = Gilchrist & Stokes isolate 1099, 336 h, read-out: DIZ

CS[C@@]1(C)CC[C@@H]2CCCCN2C1O (stereo partly drawn)
zone of inhibition at 80 µg/mL [1]: 26 mm | zone of inhibition at 60 µg/mL [2]: 10 mm | zone of inhibition at 60 µg/mL [3]: 31 mm | zone of inhibition at 20 µg/mL [4, 40]: 15 mm | zone of inhibition at 40 µg/mL [5]: 21 mm | zone of inhibition at 20 µg/mL [6]: 10 mm | zone of inhibition at 10 µg/mL [7, 40]: 16 mm | zone of inhibition at 20 µg/mL [8]: 18 mm | zone of inhibition at 10 µg/mL [9]: 38 mm | zone of inhibition at 80 µg/mL [10]: 33 mm | zone of inhibition at 100 µg/mL [11]: 31 mm | zone of inhibition at 10 µg/mL [12]: 28 mm | zone of inhibition at 80 µg/mL [13]: 40 mm | zone of inhibition at 80 µg/mL [14, 40]: 13 mm | zone of inhibition at 80 µg/mL [15]: 9 mm | zone of inhibition at 40 µg/mL [16, 41]: 20 mm | zone of inhibition at 60 µg/mL [17]: 27 mm | zone of inhibition at 100 µg/mL [18, 42]: 25 mm | zone of inhibition at 10 µg/mL [19]: 40 mm | zone of inhibition at 40 µg/mL [20]: 10 mm | zone of inhibition at 10 µg/mL [21]: 31 mm | zone of inhibition at 10 µg/mL [22]: 11 mm | zone of inhibition at 100 µg/mL ([23]; Darling isolate 1106, 168 h, read-out: DIZ): 9 mm | zone of inhibition at 100 µg/mL [24, 41]: 16 mm | zone of inhibition at 60 µg/mL [25]: 18 mm | zone of inhibition at 60 µg/mL [26]: 30 mm | zone of inhibition at 40 µg/mL [27]: 9 mm | zone of inhibition at 10 µg/mL [28]: 26 mm | zone of inhibition at 80 µg/mL [29]: 18 mm | zone of inhibition at 80 µg/mL [30, 42]: 25 mm | zone of inhibition at 40 µg/mL [31, 40]: 13 mm | zone of inhibition at 60 µg/mL [32, 40]: 13 mm | zone of inhibition at 20 µg/mL [33]: 20 mm | zone of inhibition at 100 µg/mL [34, 40]: 13 mm | zone of inhibition at 80 µg/mL [35, 41]: 18 mm | zone of inhibition at 40 µg/mL [36]: 40 mm | zone of inhibition at 10 µg/mL [37]: 33 mm | zone of inhibition at 10 µg/mL [38]: 20 mm | zone of inhibition at 20 µg/mL [39, 41]: 21 mm

C[C@@H]1[C@H](O)[C@@H](C)/C=C/C=C/C=C/C=C/C=C/C=C/C=C/[C@H](O[C@@H]2O[C@H](C)[C@@H](O)[C@H](N)[C@@H]2O)C[C@@H]2O[C@](O)(C[C@@H](O)C[C@@H](O)[C@H](O)CC[C@@H](O)C[C@@H](O)CC(=O)O[C@H]1C)C[C@H](O)[C@H]2C(=O)O [AMPHOTERICIN B]
zone of inhibition at 80 µg/mL [1]: 12 mm | zone of inhibition at 60 µg/mL [2]: 6 mm | zone of inhibition at 60 µg/mL [3]: 10 mm | Activity [4]: Active | zone of inhibition at 40 µg/mL [5]: 9 mm | zone of inhibition at 20 µg/mL [6]: 8 mm | Activity [7]: Active | zone of inhibition at 20 µg/mL [8]: 12 mm | zone of inhibition at 10 µg/mL [9]: 11 mm | zone of inhibition at 80 µg/mL [10]: 2 mm | zone of inhibition at 100 µg/mL [11]: 6 mm | zone of inhibition at 10 µg/mL [12]: 6 mm | zone of inhibition at 80 µg/mL [13]: 15 mm | Activity [14]: Active | zone of inhibition at 80 µg/mL [15]: 4 mm | Activity [16]: inactive | zone of inhibition at 60 µg/mL [17]: 13 mm | Activity [18]: Active | zone of inhibition at 10 µg/mL [19]: 15 mm | zone of inhibition at 40 µg/mL [20]: 6 mm | zone of inhibition at 10 µg/mL [21]: 19 mm | zone of inhibition at 10 µg/mL [22]: 8 mm | Activity [23]: inactive | Activity [24]: Active | zone of inhibition at 60 µg/mL [25]: 9 mm | zone of inhibition at 60 µg/mL [26]: 13 mm | zone of inhibition at 40 µg/mL [27]: 5 mm | zone of inhibition at 10 µg/mL [28]: 17 mm | zone of inhibition at 80 µg/mL [29]: 10 mm | Activity [30]: Active | Activity [31]: Active | Activity [32]: Active | zone of inhibition at 20 µg/mL [33]: 7 mm | Activity [34]: Active | Activity [35]: inactive | zone of inhibition at 40 µg/mL [36]: 13 mm | zone of inhibition at 10 µg/mL [37]: 9 mm | zone of inhibition at 10 µg/mL [38]: 14 mm | Activity [39]: inactive
